Active and inactive are the calls of the source. The rule behind the calls is not given here.
Assays:
DNA [1] = assay: Binding affinity to calf thymus DNA at 5 uM after 18 hrs by UV-visible spectrophotometric analysis; type: nucleic-acid assay; conditions: Bos taurus
Procedure, shortened: (§1)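 Calf thymus DNA at 50 μM bp with ligand fixed at 5 μM. Buffer was 10 mM sodium phosphate, 1 mM EDTA, pH 7.00, with ≤0.3% DMSO. Incubated at 37 °C, then melted at 1 °C/min from 50–99 °C while monitoring absorbance at 260 nm. Buffer baseline subtracted and DMSO-corrected. ΔTm = Tm(DNA+ligand) − Tm(DNA), run in triplicate.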

Homo sapiens [2] = organism: Homo sapiens; assay: Binding affinity to 170 bp human DNA topoisomerase 2-alpha promoter ICB2 site at 1 uM after 17 hrs by DNase 1 footprinting assay
Procedure, shortened: (§2)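 170 bp Topo IIα promoter fragment (ICB1 and ICB2) PCR-amplified from human genomic DNA, IR700 end-labeled, used at 4 nM final. Incubated in the dark for 17 h at room temperature. DNase I digestion for 8 min, stopped with EDTA. Denaturing sequencing gel with IR dye detection and G+A markers.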

[3] = Cytotoxicity against human NCI60 cells assessed as concentration required for total growth inhibition; type: functional
Procedure, shortened: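 NCI 60 human tumor cell line screen. TGI is the concentration causing total growth inhibition, given as the mean across the 60-cell-line panel.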

DNA [4] = assay: Binding affinity to calf thymus DNA at 5 uM after 4 hrs by UV-visible spectrophotometric analysis; type: nucleic-acid assay; conditions: Bos taurus; procedure, shortened: as §1
Homo sapiens [5] = organism: Homo sapiens; assay: Binding affinity to 170 bp human DNA topoisomerase 2-alpha promoter ICB1 site at 5 uM after 17 hrs by DNase 1 footprinting assay; procedure, shortened: as §2
NIH/3T3 [6] = assay: Binding affinity to Topo 2-alpha ICB1 (5'-CAGGGATTGGCTGGT-3') in mouse NIH/3T3 cells nuclear extract assessed as inhibition of NF-Y transcription factor binding at 50 uM preincubated for 1.5 hrs by electrophoretic mobility shift assay; type: cell-free
Procedure, shortened: (§3)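 Nuclear extract from NIH3T3 cells grown in DMEM with 10% newborn calf serum. 5 μg extract held at 4 °C for 30 min in K-Hepes pH 7.9 buffer with poly(dI-dC). About 0.1 ng of 32P end-labeled double-stranded ICB1 or ICB2 oligonucleotide then added for 2 h at room temperature. Run on 4% native polyacrylamide gel at 4 °C with autoradiography. Cold and mutated oligonucleotides served as controls.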

NIH3T3 = assay: Binding affinity to topo 2-alpha ICB2 (5'-CTACGATTGGTTCTT-3') in mouse NIH/3T3 cells nuclear extract assessed as inhibition of NF-Y transcription factor binding at 5 uM preincubated for 1.5 hrs by electrophoretic mobility shift assay; type: cell-free; procedure, shortened: as §3
[7] = Cytotoxicity against human NCI60 cells; type: functional; conditions: for CC50: read-out: LC50 (the source's name)
Procedure, shortened: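 Screened in the NCI 60 human tumour cell-line panel. Values are GI50 (50% growth inhibition), TGI (total growth inhibition) and LC50 (50% lethality) concentrations, each reported as the mean across the 60-cell-line panel.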

NIH/3T3 [8] = assay: Binding affinity to topo 2-alpha ICB1 (5'-CAGGGATTGGCTGGT-3') in mouse NIH/3T3 cells nuclear extract assessed as inhibition of NF-Y transcription factor binding at 5 uM preincubated for 1.5 hrs and by electrophoretic mobility shift assay; type: cell-free; procedure, shortened: as §3
Homo sapiens [9] = organism: Homo sapiens; assay: Binding affinity to 170 bp human DNA topoisomerase 2-alpha promoter ICB1 site at 1 uM after 17 hrs by DNase 1 footprinting assay; procedure, shortened: as §2

Row | SMILES | ΔTm (DNA [1]) | Activity (Homo sapiens [2]) | TGI [3] | ΔTm (DNA [4]) | Activity (Homo sapiens [5]) | inhibition (NIH/3T3 [6]) | inhibition (NIH3T3) | GI50 [7] | CC50 [7] | inhibition (NIH/3T3 [8]) | Activity (Homo sapiens [9])
1 | COC(=O)c1cc(NC(=O)c2cc(NC(=O)c3nc(NC(=O)CCCOc4cc5c(cc4OC)C(=O)N4CCC[C@H]4C=N5)cn3C)cn2C)cn1C | 21.1 °C | Active | 24 nM | 19.8 °C | Active | Active | Active | 1.3 nM | 2300 nM |  | 
2 | CCOC(=O)c1nc(NC(=O)c2cc(NC(=O)c3cc(NC(=O)CCCOc4cc5c(cc4OC)C(=O)N4CCC[C@H]4C=N5)cn3C)cn2C)cn1C | 18.7 °C |  | 37 nM | 17.6 °C |  |  |  | 3.8 nM | 6800 nM |  | 
3 | CCOC(=O)c1csc(NC(=O)c2cc(NC(=O)c3csc(NC(=O)CCCOc4cc5c(cc4OC)C(=O)N4CCC[C@H]4C=N5)n3)cn2C)n1 | 7.8 °C |  |  | 7.1 °C |  |  |  |  |  |  | 
4 | COC(=O)c1cc(NC(=O)c2cc(NC(=O)c3cc(NC(=O)CCCOc4cc5c(cc4OC)C(=O)N4CCC[C@H]4C=N5)cn3C)cn2C)cn1C | 20.2 °C |  | 32 nM | 18.7 °C |  |  |  | 15 nM | 1100 nM |  | 
5 | COC(=O)c1cc(NC(=O)c2nc(NC(=O)c3nc(NC(=O)CCCOc4cc5c(cc4OC)C(=O)N4CCC[C@H]4C=N5)cn3C)cn2C)cn1C | 15.4 °C |  | 37 nM | 15 °C |  |  |  | 3.8 nM | 6800 nM |  | 
6 | CCOC(=O)c1nc(NC(=O)c2nc(NC(=O)c3cc(NC(=O)CCCOc4cc5c(cc4OC)C(=O)N4CCC[C@H]4C=N5)cn3C)cn2C)cn1C | 15.2 °C |  | 27 nM | 14.8 °C |  |  |  | 13.5 nM | 9500 nM |  | 
7 | CCOC(=O)c1nc(NC(=O)c2nc(NC(=O)c3nc(NC(=O)CCCOc4cc5c(cc4OC)C(=O)N4CCC[C@H]4C=N5)cn3C)cn2C)cn1C | 12 °C |  | 1290 nM | 11.7 °C |  |  |  | 87.1 nM | 15400 nM |  | 
8 | CCOC(=O)c1csc(NC(=O)c2csc(NC(=O)c3cc(NC(=O)CCCOc4cc5c(cc4OC)C(=O)N4CCC[C@H]4C=N5)cn3C)n2)n1 | 8.4 °C |  |  | 8.1 °C |  |  |  |  |  |  | 
9 | CCOC(=O)c1csc(NC(=O)c2cc(NC(=O)c3cc(NC(=O)CCCOc4cc5c(cc4OC)C(=O)N4CCC[C@H]4C=N5)cn3C)cn2C)n1 | 18.6 °C |  | 28 nM | 17.7 °C |  |  |  | 2.9 nM | 8900 nM |  | 
10 | COC(=O)c1cc(NC(=O)c2cc(NC(=O)c3csc(NC(=O)CCCOc4cc5c(cc4OC)C(=O)N4CCC[C@H]4C=N5)n3)cn2C)cn1C | 18.2 °C |  | 30 nM | 17.4 °C |  |  |  | 1.4 nM | 4400 nM |  | 
11 | CCOC(=O)c1csc(NC(=O)c2csc(NC(=O)c3csc(NC(=O)CCCOc4cc5c(cc4OC)C(=O)N4CCC[C@H]4C=N5)n3)n2)n1 | 10.9 °C |  | 2040 nM | 10.7 °C |  |  |  | 282 nM | 15800 nM |  | 
12 | COC(=O)c1cc(NC(=O)c2csc(NC(=O)c3cc(NC(=O)CCCOc4cc5c(cc4OC)C(=O)N4CCC[C@H]4C=N5)cn3C)n2)cn1C | 20.7 °C |  | 50 nM | 19.9 °C |  |  |  | 2.8 nM | 9100 nM |  | 
13 | COC(=O)c1cc(NC(=O)c2nc(NC(=O)c3cc(NC(=O)CCCOc4cc5c(cc4OC)C(=O)N4CCC[C@H]4C=N5)cn3C)cn2C)cn1C | 16.9 °C |  | 20 nM | 16 °C |  |  |  | 3 nM | 6600 nM |  | 
14 | CCOC(=O)c1nc(NC(=O)c2cc(NC(=O)c3nc(NC(=O)CCCOc4cc5c(cc4OC)C(=O)N4CCC[C@H]4C=N5)cn3C)cn2C)cn1C | 16.2 °C |  | 141 nM | 15.7 °C |  |  |  | 4.2 nM | 12300 nM |  | 
15 | COC(=O)c1cc(NC(=O)c2cc(NC(=O)CCCOc3cc4c(cc3OC)C(=O)N3CCC[C@H]3C=N4)cn2C)cn1C |  | Active |  |  |  |  | Active |  |  | Active | Active

Reference: ChEMBL document CHEMBL2417466, “An extended pyrrolobenzodiazepine-polyamide conjugate with selectivity for a DNA sequence containing the ICB2 transcription factor binding site” (2013)
